ChEMBL document CHEMBL1129653, “Synthesis and quantitative structure-activity relationship of a novel series of small conductance Ca(2+)-activated K+ channel blockers related to dequalinium” (J Med Chem, 1996)

What was measured:
[1] = Equieffective molar ratio of compound to inhibit hyperpolarization in cultured rat sympathetic neurons; format: functional, Sympathetic neuron
Summary of the method: (§1)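 Rat sympathetic neurons dissociated, plated on laminin-coated dishes and cultured 3–10 days, then perfused with physiological salt solution (mM: NaCl 118, KCl 4.8, CaCl2 2.5). AHP inhibition taken as the peak difference between control and blocker records, as % of control AHP. Dequalinium reference run in each series. EMR is test-compound IC50 divided by dequalinium IC50 from the same experiment; IC50 by Hill fit, ≥3 cells.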

[2] = molecular target: T1, Small conductance calcium-activated potassium channel (Rattus norvegicus, UniProt P70604+P70606+P70605); assay: SKCa-blocking activity by its ability to inhibit after hyperpolarization (AHP) in cultured rat sympathetic neurons; format: functional, cell-based; conditions: sympathetic neuron
Summary of the method: (§2)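 AHP block was the peak of the digitally subtracted control-minus-drug record, as % of control AHP at the same time point. IC50 came from a Hill equation fit over at least three cells. Test concentrations above 10–30 µM were generally avoided.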

[3] = Equieffective molar ratio of compound to inhibit hyperpolarization in cultured rat sympathetic neurons; No activity up to this concentration; format: functional, Sympathetic neuron; summary of the method: as §1
[4] = molecular target: T1, Small conductance calcium-activated potassium channel; assay: SKCa-blocking activity as inhibitino of after hyperpolarization (AHP) in cultured rat sympathetic neurons; No activity at maximal dose used; format: functional, cell-based; conditions: sympathetic neuron
Summary of the method: as §2, with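 “Cultured rat sympathetic neurons (laminin-coated dishes, 3–10 days) were perfused with physiological salt solution (mM: NaCl 118, KCl 4.8, CaCl2 2.5). AHP block” for “AHP block”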

[5] = molecular target: T1, Small conductance calcium-activated potassium channel; assay: SKCa-blocking activity as inhibition of after hyperpolarization (AHP) in cultured rat sympathetic neurons; Insufficient activity at maximal dose used; format: functional, cell-based; conditions: sympathetic neuron
Summary of the method: as §2, with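 “Cultured rat sympathetic neurons (laminin-coated dishes, 3–10 days) were perfused with physiological salt solution (mM: NaCl 118, KCl 4.8, CaCl2 2.5). AHP block” for “AHP block”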

[6] = Equieffective molar ratio of compound to inhibit hyperpolarization in cultured rat sympathetic neurons; Insufficient activity up to this concentration to determine; format: functional, Sympathetic neuron; summary of the method: as §1

| Structure (SMILES) | Ratio [1] | IC50 [2] | other results |
| --- | --- | --- | --- |
| c1ccc2c(NCCCCCCCCCCNc3ccnc4ccccc34)ccnc2c1 | 3.5 | – | – |
| Cc1cc(NCCCCCCCCCCCCNc2cc(C)[n+](Cc3ccccc3)c3ccccc23)c2ccccc2[n+]1Cc1ccccc1 | 4 | 2400 nM | – |
| c1ccc2c(OCCCCCCCCCCOc3ccnc4ccccc34)ccnc2c1 | 16 | 18000 nM | – |
| C[n+]1ccc(NCCCCCCCCNc2cc[n+](C)c3ccccc23)c2ccccc21 | 3.1 | 2700 nM | – |
| C[n+]1ccc(CCCCCCCCCCc2cc[n+](C)c3ccccc23)c2ccccc21 | 26 | 40000 nM | – |
| C[n+]1ccc(CCCCCCCCCCCCc2cc[n+](C)c3ccccc23)c2ccccc21 | 5.9 | 3900 nM | – |
| c1ccc2c(CCCCCCCCCCCCc3ccnc4ccccc34)ccnc2c1 | – | – | Ratio [3]: >10; IC50 [4]: > 10000 nM |
| C[n+]1ccc(NCCCCCCCCCCNc2cc[n+](C)c3ccccc23)c2ccccc21 | 1.9 | 2100 nM | – |
| C[n+]1ccc(OCCCCCCCCCCOc2cc[n+](C)c3ccccc23)c2ccccc21 | 7.2 | 6800 nM | – |
| c1ccc2c(SCCCCCCCCCCSc3ccnc4ccccc34)ccnc2c1 | – | – | IC50 [5]: > 10000 nM; Ratio [6]: >10 |
| Cc1cc(NCCCCCCCCCCNc2cc(C)[n+](CCC(c3ccccc3)c3ccccc3)c3ccccc23)c2ccccc2[n+]1CCC(c1ccccc1)c1ccccc1 | 6.2 | 4300 nM | – |
| Cc1cc(NCCCCCCCCCCNc2cc(C)[n+](Cc3ccccc3)c3ccccc23)c2ccccc2[n+]1Cc1ccccc1 | 0.6 | 400 nM | – |
| C[n+]1ccc(NCCCCCCCCCCNc2cc[n+](C)c3cc(Cl)ccc23)c2ccc(Cl)cc21 | 1.5 | 1300 nM | – |
| Cc1cc(NCCCCCCCCCCCCNc2cc(C)nc3ccccc23)c2ccccc2n1 | 7.1 | 3800 nM | – |
| C[n+]1ccc(SCCCCCCCCCCSc2cc[n+](C)c3ccccc23)c2ccccc21 | 6.2 | 3700 nM | – |
| COc1cc(C[n+]2c(C)cc(NCCCCCCCCCCNc3cc(C)[n+](Cc4cc(OC)cc(OC)c4)c4ccccc34)c3ccccc32)cc(OC)c1 | 2.1 | 1700 nM | – |
| COc1cc(C[n+]2c(C)cc(NCCCCCCCCCCNc3cc(C)nc4ccccc34)c3ccccc32)cc(OC)c1 | 1.2 | 750 nM | – |
| Cc1cc(NCCCCCCCCCCCCNc2cc(C)[n+](Cc3ccccc3)c3ccccc23)c2ccccc2n1 | 8 | 4400 nM | – |
| Cc1cc(NCCCCCCCCCCNc2cc(C)[n+](Cc3ccccc3)c3ccccc23)c2ccccc2n1 | 2.4 | 1300 nM | – |
| c1ccc(C[n+]2ccc(NCCCCCCCCCCNc3cc[n+](Cc4ccccc4)c4ccccc34)c3ccccc32)cc1 | 1 | 700 nM | – |
| Cc1cc(N)c2ccccc2[n+]1CCCCCCCCCC[n+]1c(C)cc(N)c2ccccc21.[Cl-].[Cl-] [DEQUALINIUM CHLORIDE] | – | 1000 nM | – |
| Cc1cc(NCCCCCCCCCCNc2cc(C)nc3ccccc23)c2ccccc2n1 [QUINDECAMINE] | 3.6 | 2500 nM | – |
